Measurements taken from PubChem BioAssay.
Activity calls are given as the source filed them.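 The calls were made as follows, unless noted: active = inhibition above 20% together with a positive visual image hit; inconclusive = visual image hit but inhibition not above 20%; inactive = no visual image hit.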

Key:
[1] = inhibitors of TNFa-induced NFkB p65 translocation, primary screen, imaging, HUVEC, MLSMR starter and 10KST1 sets (AID 438); settings: HUVEC TNFa-induced p65 nuclear translocation; cell count: measured here: nuclei count (cytotoxicity indicator), at 2.08 µM; inhibition: at 2 µM, stronger effect = higher value, 0% TNFa-plus-vehicle, 100% no-TNFa wells;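 also: compound added about 3h40 before a 20 min TNFalpha stimulation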;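 as to inhibition: signal is the nuclear over cytoplasmic p65 intensity ratio per well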
[2] = endothelial E-selectin expression blockers – imaging, HUVEC, immunofluorescence, MLSMR starter and 10KST1 sets, primary screen (AID 487;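 active = visually confirmed hit in the image check and inhibition above 20%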;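 as to inhibition: signal is fraction of cell area covered by stained E-selectin grains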;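 as to nuclei count: 100% = median nuclei count of all wells on the same plate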); settings: HUVEC TNFalpha-induced E-selectin immunofluorescence imaging, at 2 µM; inhibition: stronger effect = higher value; nuclei count: measured here: cell number, toxicity
[3] = Primary imaging screen for DUSP6 inhibitors that restore phospho-Erk in transfected HeLa cells, chemical complementation (AID 609;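 active = compounds giving at least 50% inhibition in the cell-based MKP-3 phosphatase rescue imaging test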;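 as to inhibition: phospho-Erk level distribution per well compared with pooled transfected vehicle control wells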); settings: HeLa MKP-3 transfected, phospho-Erk imaging KS statistic, at 10 µM, cells stimulated with TPA for 15 min
[4] = molecular target: Dual specificity protein phosphatase 6 (Homo sapiens) (UniProt Q16828); experiment: as above; settings: HeLa MKP-3 transfected, phospho-Erk imaging KS statistic; at 10 µM; stronger effect = higher value; cells stimulated with TPA for 15 min
Dual specificity protein phosphatase 6 (Homo sapiens), sequence (Q16828 whole entry, looked up): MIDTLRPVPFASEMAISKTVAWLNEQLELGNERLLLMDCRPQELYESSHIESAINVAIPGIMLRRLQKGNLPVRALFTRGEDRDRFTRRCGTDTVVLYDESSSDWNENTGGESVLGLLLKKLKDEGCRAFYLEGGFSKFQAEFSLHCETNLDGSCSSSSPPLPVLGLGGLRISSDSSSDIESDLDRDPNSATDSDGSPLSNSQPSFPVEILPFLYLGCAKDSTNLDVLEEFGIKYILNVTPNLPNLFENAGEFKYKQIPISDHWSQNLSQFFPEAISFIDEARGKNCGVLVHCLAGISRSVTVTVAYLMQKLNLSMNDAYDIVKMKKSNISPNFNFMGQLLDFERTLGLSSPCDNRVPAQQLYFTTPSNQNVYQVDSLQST

[5] = molecular target: Voltage-gated potassium channel subunit beta-2 (Rattus norvegicus) (UniProt P62483); experiment: inhibitors of rat Kvbeta2 reductase activity – biochemical, NADPH fluorescence, primary screen (AID 622;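 active = fluorescence slope higher than the sample average by over 3 SD, cut at about -0.22 in these data, passing the limit was not always enough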;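 also: slope of raw intensity against log time taken from 70 to 1610 s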); settings: recombinant KvBeta, 4-cyanobenzaldehyde reduction, at 10 µM, stronger effect = higher value
Voltage-gated potassium channel subunit beta-2 (Rattus norvegicus), sequence (P62483 whole entry, looked up): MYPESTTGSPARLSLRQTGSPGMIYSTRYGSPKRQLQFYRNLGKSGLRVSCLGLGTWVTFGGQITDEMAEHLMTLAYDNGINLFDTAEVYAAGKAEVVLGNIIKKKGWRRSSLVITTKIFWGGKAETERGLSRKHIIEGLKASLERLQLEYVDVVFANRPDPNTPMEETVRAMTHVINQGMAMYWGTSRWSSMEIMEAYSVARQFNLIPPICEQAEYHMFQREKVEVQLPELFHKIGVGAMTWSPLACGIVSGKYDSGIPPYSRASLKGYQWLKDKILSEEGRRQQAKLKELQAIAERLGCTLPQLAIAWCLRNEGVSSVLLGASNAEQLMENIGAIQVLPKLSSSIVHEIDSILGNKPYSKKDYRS

[6] = molecular target: Voltage-gated potassium channel subunit beta-2 (Rattus norvegicus) (UniProt P62483); experiment: enhancers of rat Kvbeta2 NADPH turnover – biochemical, NADPH fluorescence, primary screen (AID 623;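 active = NADPH fluorescence slope more negative than the mean of all samples by about 3 SD, 99.7% confidence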;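 also: fluorescence intensity change per second fitted from 20 to 320 s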); settings: Recombinant KvBeta, NADPH fluorescence decrease slope, 10 min; at 10 µM; stronger effect = lower value
[7] = molecular target: Alpha-2C adrenergic receptor (Homo sapiens) (UniProt P18825); experiment: compounds altering alpha2C-coupled GIRK flux – cell-based, HEK293 alpha2C/GIRK1/2, thallium flux, primary screen (AID 624;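 active = fluorescence slope after compound addition differing from the mean of all screened samples at 99.7% confidence, in either direction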;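 also: slope of fluorescence ratio to pre-addition baseline per second over 15 to 24 s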); settings: thallium flux BTC fluorescence, at 10 µM, actives lie on both sides
Alpha-2C adrenergic receptor (Homo sapiens), sequence (P18825 whole entry, looked up): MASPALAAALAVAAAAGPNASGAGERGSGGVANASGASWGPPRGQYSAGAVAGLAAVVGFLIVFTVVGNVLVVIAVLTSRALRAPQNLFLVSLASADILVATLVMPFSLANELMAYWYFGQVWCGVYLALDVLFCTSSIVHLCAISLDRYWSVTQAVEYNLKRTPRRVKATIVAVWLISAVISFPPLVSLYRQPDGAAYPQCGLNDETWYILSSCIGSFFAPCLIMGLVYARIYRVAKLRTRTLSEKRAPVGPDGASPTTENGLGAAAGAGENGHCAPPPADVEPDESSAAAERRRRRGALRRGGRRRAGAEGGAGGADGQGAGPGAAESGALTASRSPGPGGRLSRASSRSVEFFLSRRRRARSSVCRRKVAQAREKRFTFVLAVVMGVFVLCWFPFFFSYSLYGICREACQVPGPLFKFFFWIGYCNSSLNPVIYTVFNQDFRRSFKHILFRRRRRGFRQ

[8] = inhibitors of larval lipid processing in zebrafish, primary screen, whole organism, PED6 fluorescence, gall bladder and intestine (AID 686;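 active = a full or partial loss of lipid-probe fluorescence in the fish gall bladder, intestine or both, judged by eye; inactive = no fluorescence loss, or compound toxic to the fish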;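 also: larvae 5 to 7 days old with five fish per well; signal comes from phospholipase A2 cleavage of quenched PED6 carried via bile; overnight exposure to compound and PED6 before scoring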); settings: Zebrafish larvae PED6 lipid processing, fluorescence scoring; screened at 20 µM (by protocol)
In short: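 system = live zebrafish larvae aged 5-7 days, whole organism | probe or stimulus = ingested quenched lipid PED6 at 100 nM | doses = 20 µM single dose | timing = overnight exposure | detection = fluorescence microscopy with visual scoring of gall bladder and intestine | read-out = visual per-well fluorescence inhibition score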

[9] = loss of swimming-algae plug formation – whole organism, Chlamydomonas reinhardtii, WT vs cilia-less mutant, absorbance, 96-well, primary screen (AID 463189;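 active = inhibition at or above 50% relative to wild type and mutant plate controls; inactive = inhibition below 50%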;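 also: 0% = wild type cc124 cells in DMSO and 100% = ciliumless bld1 mutant cells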); settings: Chlamydomonas reinhardtii gravitaxis, OD600 absorbance, 2 days; at 10 µM; stronger effect = higher value
[10] = measured here: cell density z-score
[11] = measured here: nuclear c-Myc green intensity z-score
[12] = measured here: nuclear pErk red intensity z-score, stronger effect = higher value

Row | Compound | cell count [1] | inhibition [1] | inhibition [2] | nuclei count [2] | z-score [3, 10] | z-score [3, 11] | z-score [3, 12] | inhibition [4] | fluorescence slope [5] | NADPH fluorescence slope [6] | slope [7] | outcome [8] | inhibition [9]
1 | Fc1cnc(N2CCOCC2)nc1NCc1ccccc1 | 649 | -2.3% (inactive) | 32.4% (inactive) | 156% | -0.315 | 0.582 | 0.114 | 6.51% (inactive) | -0.388 (inactive) | -5.9e-05 (inactive) | 0.00592 (inactive) | inactive | 0.319% (inactive)
2 | CCOC(=O)CC(=O)CSc1nc2c(cc1C#N)CCCCC2 | 510 | -8.3% (inactive) | -29.1% (inactive) | 114% | -0.0989 | -0.82 | 0.239 | 6.51% (inactive) | -0.342 (inactive) | -3e-05 (inactive) | 0.00873 (inactive) | inactive | 12.7% (inactive)
3 | Cc1cccc(Nc2ncnc3ccccc23)c1 | 458 | -5.2% (inactive) | -1% (inactive) | 123% | -0.619 | 0.167 | -0.509 | 18.2% (inactive) | -0.519 (inactive) | -6.7e-05 (inactive) | 0.00506 (inactive) | inactive | 2.93% (inactive)
4 | Cc1nc(Nc2ncc3c(n2)CC(C)(C)CC3=O)nc2ccccc12 | 532 | -10.9% (inactive) | -13% (inactive) | 195% | -2.93 | -0.197 | 3.21 | -3.5% (inactive) | -0.376 (inactive) | -2.4e-05 (inactive) | 0.0055 (inactive) | inactive | -7.48% (inactive)
5 | CCN(CC)CCCn1c(C)cc2c(c1=O)C(c1ccccc1)C(C#N)=C(N)O2 (configuration not stated) | 417 | 11.8% (inactive) | -54.2% (inactive) | 140% | -0.637 | 0.212 | 1.28 | 0.671% (inactive) | -0.395 (inactive) | -3.1e-05 (inactive) | 0.0067 (inactive) | inactive | -1.93% (inactive)
6 | COc1cc(C2C(C#N)=C(N)Oc3cc(C)n(Cc4ccccn4)c(=O)c32)cc2c1OCO2 (configuration not stated) | 433 | 6.2% (inactive) | -56.2% (inactive) | 88.8% | -2.67 | -0.393 | 1.97 | 11.4% (inactive) | -0.442 (inactive) | -1.2e-05 (inactive) | 0.00753 (inactive) | inactive | -11.1% (inactive)
7 | Cc1ccc2[nH]c3c(NCCN4CCOCC4)ncnc3c2c1 | 558 | -21.5% (inactive) | -90.3% (inactive) | 160% | -2.07 | -0.295 | -0.0856 | -6.06% (inactive) | -0.475 (inactive) | -5.9e-05 (inactive) | 0.00484 (inactive) | inactive | 2.83% (inactive)
8 | O=C(c1cccs1)N1CCC(N2CCN(c3ccccc3)CC2)CC1 | 390 | -7.3% (inactive) | -50.1% (inactive) | 119% | 0.783 | 0.365 | -0.94 | 11.3% (inactive) | -0.378 (inactive) | -1.9e-05 (inactive) | 0.00799 (inactive) | inactive | 43.7% (inactive)
9 | Cc1cccc(N)c1SC1CCCCC1O (configuration not stated) | 420 | -5.2% (inactive) | -79.6% (inactive) | 131% | 0.781 | -1.44 | -1.09 | 23.9% (inactive) | -0.46 (inactive) | -2.2e-05 (inactive) | 0.00629 (inactive) | inactive | 15% (inactive)
10 | COc1ccc(C=NCCC2(O)CC(C)N(C)CC2C)cc1 (configuration not stated) | 340 | -16.4% (inactive) | -85.1% (inactive) | 131% | 0.907 | -0.705 | -1.22 | -7.01% (inactive) | -0.427 (inactive) | -6e-05 (inactive) | 0.00607 (inactive) | inactive | 7.82% (inactive)
11 | N#CC1=C(N)C(C#N)(C#N)[C@H](c2ccncc2)[C@H]2CN(C(=O)OCc3ccccc3)CC=C12 | 555 | -9.5% (inactive) | -136% (inactive) | 192% | -0.56 | -0.0237 | -0.0209 | 20.3% (inactive) | -0.271 (inactive) | -4.4e-06 (inactive) | 0.00576 (inactive) | inactive | 7.4% (inactive)
12 | Cn1c(=O)c2c(nc(NCc3ccc4c(c3)OCO4)n2Cc2ccc(F)cc2)n(C)c1=O | 600 | 3.1% (inactive) | -39.4% (inactive) | 152% | -0.468 | -0.0841 | -0.555 | -2.91% (inactive) | -0.511 (inactive) | -8.9e-05 (inactive) | 0.00456 (inactive) | inactive | 2.97% (inactive)
13 | CC(C)(C)C1CCC2(CC1)C(C#N)=C(SCC(=O)Nc1ccccc1)NC(=O)C2C#N (configuration not stated) | 390 | -3.7% (inactive) | -138% (inactive) | 85.7% | -1.51 | -1.06 | -0.683 | 9.39% (inactive) | -0.461 (inactive) | 9.2e-06 (inactive) | 0.0063 (inactive) | inactive; toxic | 10.8% (inactive)
14 | CCOC(=O)C(C)Oc1nc(Oc2ccccc2)nc(N(C)C)n1 (configuration not stated) | 645 | -4.1% (inactive) | -25.5% (inactive) | 183% | 0.393 | -0.772 | 1.44 | -7.79% (inactive) | -0.497 (inactive) | -5.5e-05 (inactive) | 0.00486 (inactive) | inactive | -18.7% (inactive)
